ChEMBL document CHEMBL1139333, “Search for new pharmacophores for antimalarial activity. Part I: synthesis and antimalarial activity of new 2-methyl-6-ureido-4-quinolinamides” (Bioorg Med Chem, 2009)
Values after ≈ are worked out from the molar mass of the structure shown.

How the values were obtained:
Plasmodium falciparum [1] = experiment: Antimalarial effect as schizonticidal activity against chloroquine-sensitive Plasmodium falciparum 3D7 after 40 hrs; conditions: 3D7, 40 h
Plasmodium falciparum [2] = experiment: Antimalarial activity against chloroquine-sensitive Plasmodium falciparum 3D7 infected erythrocytes after 72 hrs by MSF assay; conditions: 3D7, 72 h
Plasmodium yoelii [3] = experiment: Antimalarial activity as parasitaemia after 28 days against chloroquine-resistant Plasmodium yoelii N67 infected Swiss mice (Mus musculus) at 50 mg/kg peroral dose over 4 days; type: functional; conditions: route oral
Method in brief: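 Swiss mice (25 g, either sex, n=5) infected on day 0 with 1 × 10⁶ P. yoelii N67 chloroquine-resistant parasitized cells. Test compounds were given orally as an aqueous suspension at 50 mg/kg from day 0 to 3; vehicle controls were run alongside. Parasitaemia was counted on tail-vein thin smears on days 4, 7, 14, 21 and 28, or until death.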

Plasmodium yoelii [4] = experiment: Antimalarial activity as parasitaemia after 28 days against chloroquine-resistant Plasmodium yoelii N67 infected Swiss mice (Mus musculus) at 50 mg/kg peroral dose over 7 days; type: functional; conditions: route oral
[5] = Selectivity index, ratio of CC50 for african green monkey (Cercopithecus aethiops) Vero cells to IC50 for Plasmodium falciparum 3D7; type: functional

SMILES	MIC (Plasmodium falciparum [1])	IC50 (Plasmodium falciparum [2])	Activity (Plasmodium yoelii [3])	Activity (Plasmodium yoelii [4])	Selectivity Index [5]
CC(=O)c1cccc(NC(=O)Nc2ccc3nc(C)cc(NC(=O)c4ccccc4Cl)c3c2)c1	2 µg/mL (≈ 4.23 µM)				
Cc1cc(NC(=O)CN2CCN(C)CC2)c2cc(NC(=O)Nc3ccc(Cl)cc3)ccc2n1	0.5 µg/mL (≈ 1.07 µM)	0.005 µg/mL (≈ 0.0107 µM)			
Cc1cc(NC(=O)c2ccccc2Cl)c2cc(NC(=O)Nc3ccc(Br)cc3)ccc2n1	2 µg/mL (≈ 3.92 µM)		1.9%	8.8%	
CC(=O)c1ccc(NC(=O)Nc2ccc3nc(C)cc(NC(=O)c4ccccc4Cl)c3c2)cc1	2 µg/mL (≈ 4.23 µM)		3.03%	5.98%	
CC(=O)c1cccc(NC(=O)Nc2ccc3nc(C)cc(NC(=O)c4ccccc4)c3c2)c1	10 µg/mL (≈ 22.8 µM)				
Cc1cc(NC(=O)c2ccccc2Cl)c2cc(NC(=O)Nc3cccc(Cl)c3C)ccc2n1	10 µg/mL (≈ 20.9 µM)				
Cc1cc(NC(=O)CN2CCN(C)CC2)c2cc(NC(=O)Nc3cccc(C#N)c3)ccc2n1	2 µg/mL (≈ 4.37 µM)				
Cc1cc(NC(=O)c2cccc(Cl)c2)c2cc(NC(=O)Nc3ccc(Br)cc3)ccc2n1	2 µg/mL (≈ 3.92 µM)				
Cc1cc(NC(=O)c2cccc(Cl)c2)c2cc(NC(=O)Nc3cc(Cl)cc(Cl)c3)ccc2n1	2 µg/mL (≈ 4 µM)	0.218 µg/mL (≈ 0.436 µM)			187.7
Cc1cc(NC(=O)c2cccc(Cl)c2)c2cc(NC(=O)Nc3cccc(C#N)c3)ccc2n1	1 µg/mL (≈ 2.19 µM)				
Cc1cc(NC(=O)c2cccc(Cl)c2)c2cc(NC(=O)Nc3ccc(Cl)c(C(F)(F)F)c3)ccc2n1	> 10 µg/mL				
Cc1cc(NC(=O)c2ccco2)c2cc(NC(=O)Nc3ccc(Cl)cc3)ccc2n1	0.5 µg/mL (≈ 1.19 µM)	0.0139 µg/mL (≈ 0.033 µM)	2.95%	13.2%	3909.5
Cc1cc(NC(=O)c2ccco2)c2cc(NC(=O)Nc3cc(Cl)cc(Cl)c3)ccc2n1	2 µg/mL (≈ 4.39 µM)				
Cc1cc(NC(=O)c2ccccc2Cl)c2cc(NC(=O)Nc3cccc(C#N)c3)ccc2n1	1 µg/mL (≈ 2.19 µM)	0.0284 µg/mL (≈ 0.0623 µM)	6.05%	12.11%	2401.9
Cc1cc(NC(=O)CN2CCCCC2)c2cc(NC(=O)Nc3ccc(Cl)c(Cl)c3)ccc2n1	0.25 µg/mL (≈ 0.514 µM)	0.0758 µg/mL (≈ 0.156 µM)			524.2
Cc1cc(NC(=O)c2ccccc2)c2cc(NC(=O)Nc3ccc(Cl)c(Cl)c3)ccc2n1	1 µg/mL (≈ 2.15 µM)	0.0109 µg/mL (≈ 0.0234 µM)			
Cc1cc(NC(=O)c2ccccc2)c2cc(NC(=O)Nc3ccc(Cl)c(C(F)(F)F)c3)ccc2n1	1 µg/mL (≈ 2 µM)	0.0194 µg/mL (≈ 0.0389 µM)			

SMILES	MIC (Plasmodium falciparum [1])	IC50 (Plasmodium falciparum [2])	Activity (Plasmodium yoelii [3])	Activity (Plasmodium yoelii [4])	Selectivity Index [5]
Cc1cc(NC(=O)c2cccc(Cl)c2)c2cc(NC(=O)Nc3ccc(F)cc3)ccc2n1	10 µg/mL (≈ 22.3 µM)				
Cc1cc(NC(=O)c2ccccc2)c2cc(NC(=O)Nc3cccc(Cl)c3C)ccc2n1	50 µg/mL (≈ 112 µM)				
Cc1cc(NC(=O)c2cccc(Cl)c2)c2cc(NC(=O)Nc3cccc(F)c3)ccc2n1	> 50 µg/mL				
Cc1cc(NC(=O)c2ccccc2)c2cc(NC(=O)Nc3ccc(Br)cc3)ccc2n1	10 µg/mL (≈ 21 µM)				
Cc1cc(NC(=O)c2ccccc2Cl)c2cc(NC(=O)Nc3cccc(Cl)c3)ccc2n1	0.5 µg/mL (≈ 1.07 µM)	0.22 µg/mL (≈ 0.472 µM)	4.23%	9.77%	32.1
Cc1cc(NC(=O)c2ccccc2Cl)c2cc(NC(=O)Nc3cc(Cl)cc(Cl)c3)ccc2n1		0.0217 µg/mL (≈ 0.0434 µM)			505
Cc1cc(NC(=O)c2ccccc2)c2cc(NC(=O)Nc3ccc(Cl)cc3)ccc2n1	> 50 µg/mL				
Cc1cc(NC(=O)c2ccco2)c2cc(NC(=O)Nc3ccc(Br)cc3)ccc2n1	1 µg/mL (≈ 2.15 µM)	0.0571 µg/mL (≈ 0.123 µM)			1547
Cc1cc(NC(=O)c2ccccc2)c2cc(NC(=O)Nc3cccc(C#N)c3)ccc2n1	10 µg/mL (≈ 23.7 µM)				
CCN(CC)CCCC(C)Nc1ccnc2cc(Cl)ccc12 (configuration not stated) [CHLOROQUINE]	0.015 µg/mL (≈ 0.0469 µM)				
CC(=O)c1ccc(NC(=O)Nc2ccc3nc(C)cc(NC(=O)CN4CCN(C)CC4)c3c2)cc1	1 µg/mL (≈ 2.11 µM)	0.014 µg/mL (≈ 0.0295 µM)			
Cc1cc(NC(=O)c2ccco2)c2cc(NC(=O)Nc3ccc(C)c(Cl)c3)ccc2n1	0.5 µg/mL (≈ 1.15 µM)	0.135 µg/mL (≈ 0.31 µM)	0.61%	21.1%	524.7
Cc1cc(NC(=O)c2cccc(Cl)c2)c2cc(NC(=O)Nc3cccc(Cl)c3)ccc2n1	50 µg/mL (≈ 107 µM)				
Cc1cc(NC(=O)CN2CCN(C)CC2)c2cc(NC(=O)Nc3cccc(C(F)(F)F)c3)ccc2n1	0.25 µg/mL (≈ 0.499 µM)	0.0008 µg/mL (≈ 0.0016 µM)	2.5%	21.9%	2594.9
Cc1cc(NC(=O)c2ccccc2Cl)c2cc(NC(=O)Nc3ccc(Cl)c(Cl)c3)ccc2n1	1 µg/mL (≈ 2 µM)	0.194 µg/mL (≈ 0.389 µM)			16.8
Cc1cc(NC(=O)CN2CCN(C)CC2)c2cc(NC(=O)Nc3cccc(Cl)c3C)ccc2n1	> 10 µg/mL				
Cc1cc(NC(=O)c2ccccc2Cl)c2cc(NC(=O)Nc3ccc(Cl)c(C(F)(F)F)c3)ccc2n1		0.0356 µg/mL (≈ 0.0667 µM)			270.9
